Consider 1 molecule from ChEMBL document CHEMBL4354843, “Structure-Based Design of a Potent and Selective Covalent Inhibitor for SRC Kinase That Targets a P-Loop Cysteine” (J Med Chem, 2020).

In experiment [1] the target is Fibroblast growth factor receptor 1 (Homo sapiens, UniProt P11362). Description: Inhibition of recombinant human His-tagged FGFR1 (308 to 731 residues) expressed in baculovirus expression system using tyrosine-4 peptide as substrate incubated for 1 hr by Z'-LYTE assay.
The test system of the next experiment is HCC827. Nature of the experiment: Antiproliferative activity against human HCC827 cells assessed as reduction in cell viability incubated for 72 hrs by cell-titer glo assay relative to control. In kind it is functional. An outline of the steps:
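Cells seeded at 2000 cells/well, dosed next day with a range of concentrations (DMSO 0.2% as control), 72 h exposure, viability read by CellTiter-Glo luminescence. Dose–response curves and GR values derived with the online GR calculator. Two independent experiments, each in technical triplicate.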

The target of experiment [2] is RAC-gamma serine/threonine-protein kinase (Homo sapiens) (UniProt Q9Y243). Nature of the experiment: Binding affinity to wild-type human partial length AKT3 expressed in bacterial expression system assessed as residual binding level at 1 uM by Kinomescan method relative to control.
Experiment [3] has as its target Cytoplasmic tyrosine-protein kinase BMX (Homo sapiens) (UniProt P51813). Nature of the experiment: Binding affinity to wild-type human full length BMX (M1 to H675 residues) expressed in bacterial expression system assessed as residual binding level at 1 uM by Kinomescan method relative to control. An outline of the steps:
(§1)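 KinomeScan, an active site-directed competition binding panel of 468 kinases. The test compound was at 1 μM. The readout is remaining kinase binding as a percentage of the DMSO control. Scores above 35% were treated as weak binding and not listed.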

For experiment [4], the target named is Protein-tyrosine kinase 6 (Homo sapiens) (UniProt Q13882). Nature of the experiment: Binding affinity to wild-type human partial length BRK (L166 to T451 residues) expressed in bacterial expression system assessed as residual binding level at 1 uM by Kinomescan method relative to control.
For experiment [5], the target named is Cyclin-dependent kinase 13 (Homo sapiens) (UniProt Q14004). Description: Binding affinity to wild-type human partial length CDC2L5 (H675 to S1054 residues) expressed in mammalian expression system assessed as residual binding level at 1 uM by Kinomescan method relative to control.
The target in experiment [6] is Cyclin-dependent kinase 5 (Homo sapiens) (UniProt Q00535). Nature of the experiment: Binding affinity to wild-type human full length CDK5 (M1 to P292 residues) expressed in bacterial expression system assessed as residual binding level at 1 uM by Kinomescan method relative to control. An outline of the steps: (§2)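 Active-site-directed KinomeScan competition binding panel covering 468 kinases, compound tested at 1 μM. Each readout is the kinase signal remaining with compound, expressed as a percentage of the DMSO control. […]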

The target of experiment [7] is Casein kinase I isoform alpha-like (Homo sapiens) (UniProt Q8N752). Description: Binding affinity to wild-type human full length CSNK1A1L (M1 to N337 residues) expressed in bacterial expression system assessed as residual binding level at 1 uM by Kinomescan method relative to control. Summed up: as §2
The target in experiment [8] is Casein kinase I isoform gamma-2 (Homo sapiens) (UniProt P78368). Description: Binding affinity to wild-type human full length CSNK1G2 (M1 to K415 residues) expressed in bacterial expression system assessed as residual binding level at 1 uM by Kinomescan method relative to control. An outline of the steps:
as §2

Experiment [9] deals with Ephrin type-B receptor 3 (Homo sapiens) (UniProt P54753). Description: Binding affinity to wild-type human partial length EPHB3 (Q599 to T928 residues) expressed in bacterial expression system assessed as residual binding level at 1 uM by Kinomescan method relative to control. Summed up: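 Active-site-directed competition binding panel of 468 kinases (KinomeScan), compound at 1 μM. The read-out is kinase remaining bound, given as a percentage of the DMSO control. […]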

Experiment [10] concerns the target Inhibitor of nuclear factor kappa-B kinase subunit alpha (Homo sapiens) (UniProt O15111). Nature of the experiment: Binding affinity to wild-type human full length IKK-alpha (M1 to E745 residues) expressed in mammalian expression system assessed as residual binding level at 1 uM by Kinomescan method relative to control. Summed up: as §2
The target in experiment [11] is LIM domain kinase 2 (Homo sapiens) (UniProt P53671). Nature of the experiment: Binding affinity to wild-type human full length LIMK2 (M1 to P638 residues) expressed in bacterial expression system assessed as residual binding level at 1 uM by Kinomescan method relative to control. An outline of the steps: as §2
The target in experiment [12] is Mitogen-activated protein kinase kinase kinase kinase 3 (Homo sapiens) (UniProt Q8IVH8). Description: Binding affinity to wild-type human partial length MAP4K3 (M1 to D301 residues) expressed in bacterial expression system assessed as residual binding level at 1 uM by Kinomescan method relative to control.
Experiment [13] deals with Dual specificity mitogen-activated protein kinase kinase 3 (Homo sapiens) (UniProt P46734). Description: Binding affinity to wild-type human full length MEK3 (M1 to S318 residues) expressed in mammalian expression system assessed as residual binding level at 1 uM by Kinomescan method relative to control. Summed up:
as §1

Experiment [14] deals with Mitogen-activated protein kinase kinase kinase 11 (Homo sapiens) (UniProt Q16584). Description: Binding affinity to wild-type human partial length MLK3 (I77 to W399 residues) expressed in bacterial expression system assessed as residual binding level at 1 uM by Kinomescan method relative to control.
Experiment [15] concerns the target Mitogen-activated protein kinase 14 (Homo sapiens) (UniProt Q16539). Description: Binding affinity to wild-type human full length p38-alpha (M1 to S360 residues) expressed in bacterial expression system assessed as residual binding level at 1 uM by Kinomescan method relative to control. Summed up:
as §1

The target in experiment [16] is Cyclin-dependent kinase 18 (Homo sapiens) (UniProt Q07002). Nature of the experiment: Binding affinity to wild-type human full length PCTK3 (M3 to F474 residues) expressed in bacterial expression system assessed as residual binding level at 1 uM by Kinomescan method relative to control. Summed up: as §1
Experiment [17] concerns the target Protein-tyrosine kinase 2-beta (Homo sapiens) (UniProt Q14289). Description: Binding affinity to wild-type human full length PYK2 (M1 to E967 residues) expressed in bacterial expression system assessed as residual binding level at 1 uM by Kinomescan method relative to control. Summed up:
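Active-site-directed competition binding panel (KinomeScan) covering 468 kinases. Test agent was screened at 1 μM. The read-out is the remaining kinase signal expressed relative to a DMSO control. Scores above 35%, taken as weak binding, were not reported.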

The target in experiment [18] is Non-receptor tyrosine-protein kinase TNK1 (Homo sapiens) (UniProt Q13470). Nature of the experiment: Binding affinity to wild-type human full length TNK1 (M1 to P661 residues) expressed in bacterial expression system assessed as residual binding level at 1 uM by Kinomescan method relative to control. An outline of the steps: as §1
Experiment [19] addresses Serine/threonine-protein kinase TNNI3K (Homo sapiens) (UniProt Q59H18). Description: Binding affinity to wild-type human full length TNNI3K (M1 to S835 residues) expressed in bacterial expression system assessed as residual binding level at 1 uM by Kinomescan method relative to control. Summed up:
as §1

Experiment [20] concerns the target Serine/threonine-protein kinase ULK1 (Homo sapiens) (UniProt O75385). Description: Binding affinity to wild-type human partial length ULK1 (M1 to T309 residues) expressed in mammalian expression system assessed as residual binding level at 1 uM by Kinomescan method relative to control.

Chain of Mitogen-activated protein kinase kinase kinase 11 (Homo sapiens) (Q16584 whole entry, looked up, the tested form may be a part): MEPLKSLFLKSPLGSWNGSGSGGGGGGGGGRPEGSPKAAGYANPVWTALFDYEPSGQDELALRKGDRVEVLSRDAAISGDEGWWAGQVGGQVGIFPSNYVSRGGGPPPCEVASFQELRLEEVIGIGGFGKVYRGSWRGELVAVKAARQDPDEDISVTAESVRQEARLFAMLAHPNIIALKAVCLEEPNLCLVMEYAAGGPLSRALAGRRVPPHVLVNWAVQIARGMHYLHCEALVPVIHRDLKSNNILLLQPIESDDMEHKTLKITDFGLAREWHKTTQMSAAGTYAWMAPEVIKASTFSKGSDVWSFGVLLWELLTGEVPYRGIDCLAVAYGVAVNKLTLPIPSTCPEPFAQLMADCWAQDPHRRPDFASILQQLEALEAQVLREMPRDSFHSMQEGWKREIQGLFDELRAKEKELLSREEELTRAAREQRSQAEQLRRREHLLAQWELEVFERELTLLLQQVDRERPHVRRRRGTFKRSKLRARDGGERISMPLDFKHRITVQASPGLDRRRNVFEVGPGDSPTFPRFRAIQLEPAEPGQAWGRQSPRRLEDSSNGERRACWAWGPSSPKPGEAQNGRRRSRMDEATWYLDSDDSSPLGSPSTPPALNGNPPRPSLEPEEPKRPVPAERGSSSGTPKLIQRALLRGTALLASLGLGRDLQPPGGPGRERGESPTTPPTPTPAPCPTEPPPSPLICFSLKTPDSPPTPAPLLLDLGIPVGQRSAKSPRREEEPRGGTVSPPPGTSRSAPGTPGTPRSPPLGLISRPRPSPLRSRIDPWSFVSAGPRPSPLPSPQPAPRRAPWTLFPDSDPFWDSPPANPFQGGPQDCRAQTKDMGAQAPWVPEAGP
Chain of Serine/threonine-protein kinase TNNI3K (Homo sapiens) (Q59H18 whole entry, the tested form may be a part): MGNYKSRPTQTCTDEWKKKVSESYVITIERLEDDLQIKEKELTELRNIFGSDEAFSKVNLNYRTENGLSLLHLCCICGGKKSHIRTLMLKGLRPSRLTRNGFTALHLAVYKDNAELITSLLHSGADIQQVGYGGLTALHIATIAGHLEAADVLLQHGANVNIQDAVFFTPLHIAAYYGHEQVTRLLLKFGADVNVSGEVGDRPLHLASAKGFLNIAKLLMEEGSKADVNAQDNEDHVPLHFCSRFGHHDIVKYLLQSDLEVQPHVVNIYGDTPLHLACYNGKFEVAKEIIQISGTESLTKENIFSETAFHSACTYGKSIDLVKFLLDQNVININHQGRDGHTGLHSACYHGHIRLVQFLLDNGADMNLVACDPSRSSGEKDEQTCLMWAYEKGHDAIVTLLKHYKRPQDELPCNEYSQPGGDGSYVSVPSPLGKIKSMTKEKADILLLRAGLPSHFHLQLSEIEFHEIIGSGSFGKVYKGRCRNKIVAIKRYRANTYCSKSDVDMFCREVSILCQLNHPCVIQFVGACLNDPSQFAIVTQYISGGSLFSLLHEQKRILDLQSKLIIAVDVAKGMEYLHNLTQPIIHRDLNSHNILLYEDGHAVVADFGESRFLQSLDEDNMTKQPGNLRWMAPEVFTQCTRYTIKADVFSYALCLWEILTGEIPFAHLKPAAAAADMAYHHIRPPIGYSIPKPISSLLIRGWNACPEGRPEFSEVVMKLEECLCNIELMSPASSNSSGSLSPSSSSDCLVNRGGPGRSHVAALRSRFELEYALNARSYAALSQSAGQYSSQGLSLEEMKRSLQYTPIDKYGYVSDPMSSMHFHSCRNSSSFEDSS
Chain of Non-receptor tyrosine-protein kinase TNK1 (Homo sapiens) (Q13470 whole entry, the tested form may be a part): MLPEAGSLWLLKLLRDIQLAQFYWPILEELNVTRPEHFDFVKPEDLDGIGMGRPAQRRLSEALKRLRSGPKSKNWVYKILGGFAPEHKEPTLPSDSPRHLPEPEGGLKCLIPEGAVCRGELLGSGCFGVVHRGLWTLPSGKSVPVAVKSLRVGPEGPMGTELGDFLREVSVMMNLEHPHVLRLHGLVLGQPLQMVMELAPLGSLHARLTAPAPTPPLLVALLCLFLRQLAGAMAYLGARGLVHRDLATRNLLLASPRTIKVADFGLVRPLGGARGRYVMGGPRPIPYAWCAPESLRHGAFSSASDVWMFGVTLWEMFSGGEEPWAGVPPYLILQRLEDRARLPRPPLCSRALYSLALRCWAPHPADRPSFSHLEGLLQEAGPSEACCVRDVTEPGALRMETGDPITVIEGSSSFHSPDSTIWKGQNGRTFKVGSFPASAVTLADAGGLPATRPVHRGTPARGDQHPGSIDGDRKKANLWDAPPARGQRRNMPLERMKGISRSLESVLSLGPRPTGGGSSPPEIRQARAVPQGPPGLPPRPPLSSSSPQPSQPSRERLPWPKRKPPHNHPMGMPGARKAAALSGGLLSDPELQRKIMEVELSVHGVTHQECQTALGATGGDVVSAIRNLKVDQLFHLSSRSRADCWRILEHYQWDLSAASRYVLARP
Chain of RAC-gamma serine/threonine-protein kinase (Homo sapiens) (Q9Y243 whole entry, the tested form may be a part): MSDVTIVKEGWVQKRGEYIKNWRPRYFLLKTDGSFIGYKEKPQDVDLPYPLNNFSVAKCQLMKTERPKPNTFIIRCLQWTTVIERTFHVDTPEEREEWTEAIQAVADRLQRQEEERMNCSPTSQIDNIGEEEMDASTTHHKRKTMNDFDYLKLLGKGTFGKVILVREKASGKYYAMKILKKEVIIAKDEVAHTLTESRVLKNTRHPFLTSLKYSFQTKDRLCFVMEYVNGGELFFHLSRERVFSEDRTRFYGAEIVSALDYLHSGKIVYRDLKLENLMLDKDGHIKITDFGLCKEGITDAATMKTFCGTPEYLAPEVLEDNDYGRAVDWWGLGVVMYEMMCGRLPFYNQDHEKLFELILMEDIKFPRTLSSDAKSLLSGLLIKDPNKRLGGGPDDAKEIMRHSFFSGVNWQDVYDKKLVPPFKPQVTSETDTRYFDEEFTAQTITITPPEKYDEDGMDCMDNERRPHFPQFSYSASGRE
Chain of Cyclin-dependent kinase 13 (Homo sapiens) (Q14004 whole entry, looked up, the tested form may be a part): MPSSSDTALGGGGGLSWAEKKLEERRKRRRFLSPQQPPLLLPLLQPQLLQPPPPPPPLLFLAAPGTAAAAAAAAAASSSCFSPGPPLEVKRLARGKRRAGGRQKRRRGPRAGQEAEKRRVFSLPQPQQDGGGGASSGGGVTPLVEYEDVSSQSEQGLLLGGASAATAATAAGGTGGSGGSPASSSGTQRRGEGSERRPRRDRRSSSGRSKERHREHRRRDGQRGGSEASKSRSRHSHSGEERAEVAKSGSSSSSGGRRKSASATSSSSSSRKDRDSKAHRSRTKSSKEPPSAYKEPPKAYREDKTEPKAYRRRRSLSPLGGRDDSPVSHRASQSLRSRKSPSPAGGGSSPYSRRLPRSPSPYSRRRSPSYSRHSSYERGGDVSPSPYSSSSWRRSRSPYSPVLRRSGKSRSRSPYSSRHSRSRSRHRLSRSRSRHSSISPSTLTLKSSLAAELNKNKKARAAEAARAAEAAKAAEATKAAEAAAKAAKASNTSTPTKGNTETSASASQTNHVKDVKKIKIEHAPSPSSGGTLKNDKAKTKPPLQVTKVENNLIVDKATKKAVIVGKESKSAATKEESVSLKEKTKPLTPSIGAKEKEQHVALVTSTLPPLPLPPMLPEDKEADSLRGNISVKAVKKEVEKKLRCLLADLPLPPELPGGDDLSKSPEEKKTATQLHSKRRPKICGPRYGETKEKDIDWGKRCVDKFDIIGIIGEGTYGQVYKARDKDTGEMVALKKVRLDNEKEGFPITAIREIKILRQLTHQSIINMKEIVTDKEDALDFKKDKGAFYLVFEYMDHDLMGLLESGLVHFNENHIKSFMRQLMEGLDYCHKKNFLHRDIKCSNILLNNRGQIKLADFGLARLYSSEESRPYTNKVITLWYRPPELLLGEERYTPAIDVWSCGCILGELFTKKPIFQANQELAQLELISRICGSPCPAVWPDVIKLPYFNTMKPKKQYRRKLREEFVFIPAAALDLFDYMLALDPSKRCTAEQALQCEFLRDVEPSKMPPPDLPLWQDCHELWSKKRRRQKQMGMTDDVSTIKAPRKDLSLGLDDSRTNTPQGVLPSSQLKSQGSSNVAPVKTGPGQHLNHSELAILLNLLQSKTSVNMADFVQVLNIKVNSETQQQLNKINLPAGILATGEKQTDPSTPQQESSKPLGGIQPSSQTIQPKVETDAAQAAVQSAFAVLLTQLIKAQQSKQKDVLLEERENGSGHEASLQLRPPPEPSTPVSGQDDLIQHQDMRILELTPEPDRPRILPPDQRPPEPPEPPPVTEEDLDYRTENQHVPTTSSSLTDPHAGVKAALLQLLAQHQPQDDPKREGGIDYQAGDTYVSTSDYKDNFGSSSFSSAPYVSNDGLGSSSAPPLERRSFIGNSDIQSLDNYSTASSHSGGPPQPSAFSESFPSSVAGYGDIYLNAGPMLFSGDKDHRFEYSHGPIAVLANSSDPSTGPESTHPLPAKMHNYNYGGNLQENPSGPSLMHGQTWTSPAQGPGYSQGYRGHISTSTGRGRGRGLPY
Chain of LIM domain kinase 2 (Homo sapiens) (P53671 whole entry, looked up, the tested form may be a part): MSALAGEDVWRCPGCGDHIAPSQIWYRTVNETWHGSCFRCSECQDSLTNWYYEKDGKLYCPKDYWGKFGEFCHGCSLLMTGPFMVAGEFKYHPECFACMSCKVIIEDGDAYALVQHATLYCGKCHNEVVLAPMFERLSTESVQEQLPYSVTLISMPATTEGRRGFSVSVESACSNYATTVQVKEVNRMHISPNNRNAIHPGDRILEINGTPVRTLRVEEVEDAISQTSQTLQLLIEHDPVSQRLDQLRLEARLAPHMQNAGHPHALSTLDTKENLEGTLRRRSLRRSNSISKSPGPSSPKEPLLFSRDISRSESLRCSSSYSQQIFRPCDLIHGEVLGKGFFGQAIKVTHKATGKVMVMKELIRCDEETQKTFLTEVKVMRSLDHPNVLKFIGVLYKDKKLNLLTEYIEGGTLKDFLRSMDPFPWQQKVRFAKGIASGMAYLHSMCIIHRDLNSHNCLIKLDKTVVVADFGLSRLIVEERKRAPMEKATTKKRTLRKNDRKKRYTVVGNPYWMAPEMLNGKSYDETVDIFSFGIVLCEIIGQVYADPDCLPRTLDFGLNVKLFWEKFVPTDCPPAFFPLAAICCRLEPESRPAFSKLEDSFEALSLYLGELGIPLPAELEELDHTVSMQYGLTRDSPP

As to `C=CC(=O)Nc1ccccc1Nc1nc(Nc2ccc(N3CCN(C)CC3)cc2)ncc1C(=O)Nc1c(C)cccc1Cl`, the IC50 in experiment [1] is 8.34 µM. Besides, the Emax with HCC827 was -0.6. Moreover, the Activity in experiment [2] stood at 100%; in experiment [3] it was 48%; in experiment [4], 100%; in experiment [5], 92%; in experiment [6], 100%; in [7], 100%. Also, the Activity in experiment [8] came to 100%; in [9] it was 97%; in [10] it was 100%; in experiment [11], 100%; in [12] it was 100%; in experiment [13], 69%. Also, the Activity in experiment [14] is 100%; in experiment [15] it was 28%; in experiment [16], 98%; in experiment [17], 100%; in [18] it was 29%; in experiment [19], 83%. Moreover, the Activity in experiment [20] was found to be 100%.

As usually defined, the IC50 is the concentration needed to halve the response being measured.
